# The list is not random: actives were taken first. Their share in the collection is about 1.1%.
# PREPL inhibitor – human PREPL enzyme inhibition; AID 2751; recombinant PREPL, fluorescence polarization activity-based probe; hit rate 0.68% among 320,000; inhibition, % at 5.96 µM;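 note: 0% = enzyme with DMSO and 100% = wells lacking enzyme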
# procasp7 counter – activates human procaspase-7, counter-screen for procaspase-3 activators; recombinant procaspase-7, Ac-DEVD-pNA absorbance 405 nm; D23A/D198A/D206A triple mutant, cannot self-cleave; scale: DMSO 0, 5 µM enzyme 100; hit rate 0.093% among 330,000; activation, % at 8.5 µM;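 active = percent activation above the screen-wide mean plus 3 SD, cut at about 25% in these data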
#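 Material: Procaspase-7 triple mutant (PC-7 D3A) | Quantity: 2 µM procaspase-7 mutant as dispensed | Reagent: DEVD-pNA substrate | Times: 1 h preincubation, 2 h reaction | Technique: 405 nm absorbance of p-nitroaniline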
# LYPLA2 inh – blocks human lysophospholipase 2, a PME1 counter-screen. recombinant LYPLA2, FP-Rh probe fluorescence polarization. O95372. inhibition, % at 5.9 µM. AID 2177. hit rate 0.38% among 320,000;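 active = inhibition above the screen-wide mean plus 3 SD, limit set per campaign, cut at about 26% in these data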;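 note: 0% = LYPLA2 with DMSO and 100% = wells lacking LYPLA2 enzyme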
# proCasp3 act – activates human procaspase-3. P42574. recombinant procaspase-3 D3A, Ac-DEVD-pNA absorbance 405 nm. activation, % at 8.5 µM. hit rate 0.11% among 330,000. AID 463141;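 active = activation above the mean of all tested compounds plus 3 SD, cut at about 21% in these data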;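 note: 0% = DMSO alone and 100% = DMSO wells spiked with extra 5 µM PC-3 D3A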
# Target sequence (P42574 whole entry D9A/D28A/D175A): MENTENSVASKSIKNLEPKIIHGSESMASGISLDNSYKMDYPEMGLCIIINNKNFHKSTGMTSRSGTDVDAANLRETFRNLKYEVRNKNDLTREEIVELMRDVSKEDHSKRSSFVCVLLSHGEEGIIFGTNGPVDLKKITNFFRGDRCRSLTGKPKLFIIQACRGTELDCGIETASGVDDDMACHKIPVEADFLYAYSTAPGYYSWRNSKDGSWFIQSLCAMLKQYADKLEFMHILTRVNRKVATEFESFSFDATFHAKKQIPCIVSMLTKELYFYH
#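 Technique: 405 nm absorbance of p-nitroaniline, reads at 0 and 120 min; Test system: Procaspase-3 D3A mutant; Incubation: 1 h enzyme-compound preincubation, then 2 h substrate reaction, 25 °C; Repeats: singlicate, each compound tested once; Benchmarks: low control DMSO wells, high control DMSO plus 5 µM PC-3 D3A.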
# LYPLA1 counter – blocks human lysophospholipase 1, a PME1 counter-screen; O75608; recombinant LYPLA1, FP-Rh probe fluorescence polarization; inhibition, % at 5.9 µM; hit rate 0.16% among 320,000; AID 2174;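 active = inhibition above the mean of all tested compounds plus 3 SD, set per campaign, cut at about 14% in these data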;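 note: inhibitors block serine hydrolase probe labeling of LYPLA1 so polarization falls; 0% = enzyme with DMSO and 100% = wells lacking LYPLA1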
# PREPL inh cf – human PREPL inhibition, confirmation. shares compounds with PREPL inhibitor. hit rate 67% among 2,000. recombinant PREPL, fluorescence polarization activity probe. inhibition, % at 5.96 µM;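 note: 0% = protein with DMSO and 100% = wells lacking protein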
# Numbers without * were called inactive; . = not tested or not shown. Cut-off read from the data, not from the text of the source, unless noted: active = inhibition above about 43%; inactive = the rest.
SMILES,PREPL inhibitor,procasp7 counter,LYPLA2 inh,proCasp3 act,LYPLA1 counter,PREPL inh cf
CC1CCN(S(=O)(=O)c2ccc(NC(=O)CCN3C(=O)c4ccccc4C3=O)cc2)CC1,-3,-1,2,2,-8,.
COc1ccc(C(CCNCc2ccc(N(C)C)cc2)c2ccccc2)cc1 (stereo not drawn),54*,-10,0,0,1,64*
C#CCOCCOCCOCCNc1nc(N2CCOCC2)nc(N2CCN(C(=O)CCCCCCCCCCNC(=O)[C@H](CO)n3cc(CCCCCN)nn3)CC2)n1,22,5,-1,-3,0,.
C=CCN(c1ccccc1)S(=O)(=O)c1cccc(C(=O)N(CC)CC(=O)Nc2c(F)cccc2F)c1,6,0,2,5,5,.
COc1ccc(Nc2nc(N3CCCC3)c3ccccc3n2)cc1,77*,8,1,3,5,62*
O=C(Nc1ccc2nc(-c3ccco3)c(-c3ccco3)nc2c1)N1CCN(c2ccccn2)CC1,74*,-19,-7,1,-6,38
Cc1ccc(-c2csc(N3CCN(c4ccc5nc(-c6ccncc6)n(CCN6CCCCC6)c5c4)CC3)n2)cc1,34,-11,4,-13,1,.
COc1ccc(C2CC(C)(c3ccc(OC)cc3)Nc3ccccc3N2)cc1 (stereo not drawn),45*,-10,-7,-3,-2,39
COc1ccccc1NC(=O)C1CCN(S(C)(=O)=O)CC1,11,10,1,-2,-2,.
N#CCCN(C(=O)COC(=O)CSc1ccc(Cl)cc1)c1ccccc1,50*,6,.,9,.,39
O=C(NCCCN1CCOCC1)c1c(-c2ccccc2)sc2ccccc12,-1,0,.,-1,.,.
Cc1noc(C)c1S(=O)(=O)Nc1ccc2c(c1)C(=O)N([C@H](C)CO)C[C@H](C)[C@@H](CN(C)C(=O)Nc1ccc(C(F)(F)F)cc1)O2,55*,2,.,-2,.,50*
CCN1C(=O)/C(=C2/Sc3ccccc3N2CC)S/C1=N\c1ncn[nH]1,48*,-10,3,-4,10,33
COc1ccc2nc(C)cc(N/N=C/c3cccc(OC)c3O)c2c1,64*,-6,-12,-2,0,59*
CC(OC(=O)C1CCCCC1)C(=O)Nc1cccc([N+](=O)[O-])c1 (stereo not drawn),11,2,-6,4,-3,.
COc1ccc(/C=C2/SC(=S)N(CC(=O)O)C2=O)cc1OCc1ccc(Cl)cc1,66*,-20,1,-9,-3,67*
COc1cc(NC(C)CCCN)c2ncccc2c1 (stereo not drawn),57*,-5,4,6,4,39
Cc1ccc(CNC(=O)c2c(-c3ccccc3Cl)noc2C)cc1,-4,0,2,-4,-4,.
CC1Oc2cc3oc4c(O)c(O)ccc4c(=O)c3c(O)c2C1(C)C (stereo not drawn),19,-2,-26,-8,-20,.
C[C@H]1CN([C@@H](C)CO)C(=O)Cc2cc(NC(=O)CCN3CCOCC3)ccc2O[C@@H]1CN(C)Cc1ccc(Oc2ccccc2)cc1,53*,5,.,2,.,54*
CCSc1ncc(/C=N/Nc2ccc(Cl)cc2)n1C,43*,-24,2,-24,-2,36
O=C(C[n+]1cccc(Br)c1)c1ccc(-c2ccccc2)cc1,11,-1,2,5,-1,.
COc1ccc(S(=O)(=O)Nc2ccc3c(c2)C(=O)N([C@H](C)CO)C[C@H](C)[C@@H](CN(C)C(=O)Nc2ccc(C(F)(F)F)cc2)O3)cc1,45*,8,.,-8,.,41
CCOC(=O)c1cnc2ccc(C(=O)OC)cc2c1Nc1ccc(C(=O)O)cc1,-3,7,1,4,-2,.
O=C(NCCN1CCN(c2cccc(Cl)c2)CC1)Nc1ccccc1,0,6,12,-4,4,.
O=C1c2cccc3cccc(c23)C(=O)N1CCN1CCN(CC(O)COc2ccc3ccccc3c2)CC1 (stereo not drawn),3,7,19,0,-4,.
CC1CC1C(=O)OCC(=O)N(C)c1c(N)n(Cc2ccccc2)c(=O)[nH]c1=O (stereo not drawn),-4,8,-7,-3,-2,.
Cc1[nH]c(C)c(S(=O)(=O)NCCc2ccc(S(N)(=O)=O)cc2)c1C(=O)N1CCCC1,54*,-8,-2,2,-1,13

# Bioassay records: PubChem, The Scripps Research Institute Molecular Screening Center
